Source: ChEMBL document CHEMBL1126910, “18F-labeled benzamides for studying the dopamine D2 receptor with positron emission tomography” (J Med Chem, 1993)
Values belong to the compound of their own block, whether it stands above or below them.

Legend:
D(2) dopamine receptor = D(2) dopamine receptor (Rattus norvegicus, UniProt P61169); experiment: Inhibition of [125I]- NCQ 298 binding to D2 receptor of rat striatal tissue; assay type: tissue-based, Striatum
Rattus norvegicus [1] = experiment: In vivo blood concentration of [18F]-labeled compound by rat brain at 30 min; assay type: functional, organism-based
Procedure, shortened: (§1)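 Sprague–Dawley rats (200–300 g) under ketamine/xylazine anesthesia given 0.5–1.0 mL of 0.9% saline containing 18F-labeled ligand (20–150 μCi) i.v. via femoral vein. Killed by decapitation at set times (5 min to 5 h). A blood sample was taken and gamma-counted, expressed as % ID/g of blood. Mean ± SEM, n = 4-8.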

Rattus norvegicus [2] = experiment: In vivo blood concentration of [18F]-labeled compound by rat brain at 2 hr; assay type: functional, organism-based; procedure, shortened: as §1
Rattus norvegicus [3] = experiment: In vivo brain uptake of [18F]-labeled compound by rat brain at 3h; assay type: functional, organism-based
Procedure, shortened: (§2)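 Sprague–Dawley rats (200–300 g), anesthetized with ketamine/xylazine, received 18F-labeled ligand (20–150 μCi) in 0.5–1.0 mL 0.9% saline i.v. (femoral vein). Decapitated at set intervals from 5 min to 5 h. Whole brain removed, weighed and gamma-counted, expressed as % ID/brain and % ID/g brain. Mean ± SEM, n = 4-8.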

[4] = molecular target: T1, Adrenergic receptor alpha-2 (Rattus norvegicus, UniProt P22086+P19328+P22909); experiment: In vitro binding affinity on alpha-2 receptor is inhibition of binding of [3H]- rauwolscine to rat cortex
T1 sequence (P22086 whole entry): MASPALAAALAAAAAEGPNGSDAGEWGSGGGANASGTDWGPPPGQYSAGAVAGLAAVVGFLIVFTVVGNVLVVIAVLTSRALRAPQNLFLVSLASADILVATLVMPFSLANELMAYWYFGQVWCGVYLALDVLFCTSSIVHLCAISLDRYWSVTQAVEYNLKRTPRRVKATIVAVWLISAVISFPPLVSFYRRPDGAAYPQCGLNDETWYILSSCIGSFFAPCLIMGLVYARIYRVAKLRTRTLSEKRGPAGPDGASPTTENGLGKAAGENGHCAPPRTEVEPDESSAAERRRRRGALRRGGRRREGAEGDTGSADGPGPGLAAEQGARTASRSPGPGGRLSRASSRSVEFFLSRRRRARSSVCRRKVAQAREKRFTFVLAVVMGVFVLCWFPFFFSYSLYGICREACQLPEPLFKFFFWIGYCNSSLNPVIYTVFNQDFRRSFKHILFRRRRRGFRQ
T1 sequence (P19328 whole entry): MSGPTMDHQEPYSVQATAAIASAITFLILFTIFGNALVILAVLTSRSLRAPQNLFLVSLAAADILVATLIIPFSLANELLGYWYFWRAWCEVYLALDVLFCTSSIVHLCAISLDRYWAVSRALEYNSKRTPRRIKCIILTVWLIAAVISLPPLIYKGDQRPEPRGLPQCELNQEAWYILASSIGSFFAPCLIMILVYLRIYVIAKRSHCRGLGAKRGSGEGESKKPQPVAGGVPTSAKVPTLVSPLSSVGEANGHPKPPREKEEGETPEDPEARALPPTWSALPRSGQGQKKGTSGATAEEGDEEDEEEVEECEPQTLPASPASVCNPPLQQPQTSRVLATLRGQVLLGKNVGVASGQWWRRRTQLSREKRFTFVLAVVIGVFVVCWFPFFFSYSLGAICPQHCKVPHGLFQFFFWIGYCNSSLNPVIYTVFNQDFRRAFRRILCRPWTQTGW
T1 sequence (P22909 whole entry): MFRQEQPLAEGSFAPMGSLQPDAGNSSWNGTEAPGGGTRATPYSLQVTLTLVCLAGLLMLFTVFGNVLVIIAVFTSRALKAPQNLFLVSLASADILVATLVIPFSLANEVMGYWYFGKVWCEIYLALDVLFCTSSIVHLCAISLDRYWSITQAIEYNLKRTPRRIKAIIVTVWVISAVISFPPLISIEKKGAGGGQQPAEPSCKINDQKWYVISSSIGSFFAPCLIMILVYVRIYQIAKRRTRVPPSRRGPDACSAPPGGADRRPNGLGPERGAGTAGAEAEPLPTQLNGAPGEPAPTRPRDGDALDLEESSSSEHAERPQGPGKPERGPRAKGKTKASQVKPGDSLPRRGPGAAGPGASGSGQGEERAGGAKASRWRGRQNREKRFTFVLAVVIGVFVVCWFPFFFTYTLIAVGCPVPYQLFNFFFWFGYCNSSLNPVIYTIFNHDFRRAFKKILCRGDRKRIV
Procedure, shortened: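 Rat cerebral cortex membranes, 2 nM [3H]rauwolscine in 20 mM HEPES pH 7.4, run in triplicate; nonspecific with 10 μM phentolamine; 20 °C, 30 min; glass fiber filtration, liquid scintillation counting. IC50 by curve fitting, converted to Ki via Cheng–Prusoff.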

[5] = molecular target: Serotonin 2 (5-HT2) receptor (Rattus norvegicus, UniProt P30994+P08909+P14842); experiment: In vitro binding affinity on 5-hydroxytryptamine 2 receptor is inhibition of binding of [125I]- I-LSD to P11 cells
Procedure, shortened: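 Competition binding on membranes from P11 cells (pituitary tumor 7315A line, 5-HT2 without D2 or other serotonin subtypes); 0.4–0.5 nM [125I]I-LSD in 50 mM Tris-HCl pH 7.4; 1 μM ketanserin defines nonspecific; 37 °C, 60 min; filtration, gamma counting. IC50 from curve fitting, Ki by Cheng–Prusoff.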

Rattus norvegicus [6] = experiment: In vivo blood concentration of [18F]-labeled compound by rat brain at 4 hr; assay type: functional, organism-based; procedure, shortened: as §1
Rattus norvegicus [7] = experiment: In vivo blood concentration of [18F]-labeled compound by rat brain at 1 hr; assay type: functional, organism-based; procedure, shortened: as §1
Rattus norvegicus [8] = experiment: In vivo brain uptake of [18F]-labeled compound by rat brain at 30 min; assay type: functional, organism-based; procedure, shortened: as §2
Rattus norvegicus [9] = experiment: In vivo blood concentration of [18F]-labeled compound by rat brain at 3h; assay type: functional, organism-based; procedure, shortened: as §1
Rattus norvegicus [10] = experiment: In vivo brain uptake of [18F]-labeled compound by rat brain at 2 hr; assay type: functional, organism-based; procedure, shortened: as §2
Rattus norvegicus [11] = experiment: In vivo brain uptake of [18F]-labeled compound by rat brain at 5 hr; assay type: functional, organism-based; procedure, shortened: as §2
Rattus norvegicus [12] = experiment: In vivo brain uptake of [18F]-labeled compound by rat brain at 1 hr; assay type: functional, organism-based; procedure, shortened: as §2
Rattus norvegicus [13] = experiment: In vivo blood concentration of [18F]-labeled compound by rat brain at 5 hr; assay type: functional, organism-based; procedure, shortened: as §1
Rattus norvegicus [14] = experiment: In vivo blood concentration of [18F]-labeled compound by rat brain at 5 min; assay type: functional, organism-based; procedure, shortened: as §1
Rattus norvegicus [15] = experiment: In vivo brain uptake of [18F]-labeled compound by rat brain at 4 hr; assay type: functional, organism-based; procedure, shortened: as §2
Rattus norvegicus [16] = experiment: In vivo brain uptake of [18F]-labeled compound by rat brain at 5 min; assay type: functional, organism-based; procedure, shortened: as §2
[17] = Partition coefficient (logP); assay type: physicochemical; details: C-18 reversed-phase HPLC
Procedure, shortened: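 Lipophilicity measured as log P by the C-18 reversed-phase HPLC method of Kraak et al.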

[18] = molecular target: D(3) dopamine receptor (Rattus norvegicus); experiment: In vitro binding affinity on D3 receptor is inhibition of binding of [125I]- NCQ 298 to Sf9 cells infected with recombinant baculovirus

Chain of D(2) dopamine receptor (P61169 whole entry): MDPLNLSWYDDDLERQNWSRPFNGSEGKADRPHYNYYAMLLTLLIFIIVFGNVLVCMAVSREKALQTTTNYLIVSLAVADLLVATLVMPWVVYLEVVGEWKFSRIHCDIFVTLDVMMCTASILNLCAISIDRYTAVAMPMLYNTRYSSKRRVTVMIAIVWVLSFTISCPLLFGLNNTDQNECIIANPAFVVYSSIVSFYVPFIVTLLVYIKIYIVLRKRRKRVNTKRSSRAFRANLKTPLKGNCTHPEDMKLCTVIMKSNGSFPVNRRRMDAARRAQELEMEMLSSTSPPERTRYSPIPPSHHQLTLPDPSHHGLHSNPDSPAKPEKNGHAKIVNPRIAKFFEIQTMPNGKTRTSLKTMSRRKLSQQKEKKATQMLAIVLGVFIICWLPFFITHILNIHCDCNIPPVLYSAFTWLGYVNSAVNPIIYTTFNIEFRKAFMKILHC

SMILES: COc1cc(N)c(Cl)cc1C(=O)NC1CC2CCCC(C1)N2Cc1ccccc1 (stereo not drawn)
Ki (D(2) dopamine receptor): 0.036 nM

Ki (D(2) dopamine receptor): 0.31 nM
SMILES: COc1cc(Br)cc(C(=O)NC2CCN(Cc3ccccc3)CC2)c1OC

Ki [4]: 3000 nM
Ki [5]: 94 nM
SMILES: COc1cc(Br)cc(C(=O)NC2CCN(Cc3ccc(F)cc3)CC2)c1OC
ID/g (Rattus norvegicus [1]): 0.036%
ID/g (Rattus norvegicus [2]): 0.016%
ID/brain (Rattus norvegicus [3]): 0.2%
ID/g (Rattus norvegicus [3]): 0.1%
ID/g (Rattus norvegicus [6]): 0.012%
ID/g (Rattus norvegicus [7]): 0.025%
ID/brain (Rattus norvegicus [8]): 0.55%
ID/g (Rattus norvegicus [8]): 0.32%
ID/g (Rattus norvegicus [9]): 0.013%
ID/brain (Rattus norvegicus [10]): 0.27%
ID/g (Rattus norvegicus [10]): 0.14%
ID/brain (Rattus norvegicus [11]): 0.2%
ID/g (Rattus norvegicus [11]): 0.12%
ID/brain (Rattus norvegicus [12]): 0.36%
ID/g (Rattus norvegicus [12]): 0.2%
ID/g (Rattus norvegicus [13]): 0.012%
ID/g (Rattus norvegicus [14]): 0.088%
ID/brain (Rattus norvegicus [15]): 0.21%
ID/g (Rattus norvegicus [15]): 0.12%
ID/brain (Rattus norvegicus [16]): 1.12%
ID/g (Rattus norvegicus [16]): 0.58%

Ki (D(2) dopamine receptor): 0.63 nM
SMILES: COc1cccc(C(=O)NC2CCN(Cc3ccccc3)CC2)c1OC

Ki [4]: 1900 nM
Ki [5]: 3.1 nM
Ki (D(2) dopamine receptor): 0.02 nM
SMILES: COc1cc(Br)cc(C(=O)NC2CC3CCCC(C2)N3Cc2ccc(F)cc2)c1OC (stereo not drawn)

Ki [4]: 600 nM
Ki [5]: 89 nM
SMILES: COc1cc(N)c(Cl)cc1C(=O)NC1CCN(Cc2ccccc2)CC1 [CLEBOPRIDE]

Ki [4]: 1300 nM
Ki [5]: 84 nM
logP [17]: 2.86
SMILES: COc1cccc(C(=O)NC2CC3CCCC(C2)N3Cc2ccc(F)cc2)c1OC (stereo not drawn)
ID/g (Rattus norvegicus [1]): 0.089%
ID/g (Rattus norvegicus [2]): 0.024%
ID/brain (Rattus norvegicus [3]): 0.37%
ID/g (Rattus norvegicus [3]): 0.23%
ID/g (Rattus norvegicus [6]): 0.013%
ID/g (Rattus norvegicus [7]): 0.044%
ID/brain (Rattus norvegicus [8]): 0.35%
ID/g (Rattus norvegicus [8]): 0.2%
ID/g (Rattus norvegicus [9]): 0.019%
ID/brain (Rattus norvegicus [10]): 0.44%
ID/g (Rattus norvegicus [10]): 0.27%
ID/brain (Rattus norvegicus [11]): 0.23%
ID/g (Rattus norvegicus [11]): 0.14%
ID/brain (Rattus norvegicus [12]): 0.31%
ID/g (Rattus norvegicus [12]): 0.23%
ID/g (Rattus norvegicus [13]): 0.005%
ID/g (Rattus norvegicus [14]): 0.156%
ID/brain (Rattus norvegicus [15]): 0.36%
ID/g (Rattus norvegicus [15]): 0.22%
ID/brain (Rattus norvegicus [16]): 0.64%
ID/g (Rattus norvegicus [16]): 0.39%

SMILES: COc1cccc(C(=O)NC2CC3CCCC(C2)N3Cc2ccccc2)c1OC (stereo not drawn)
Ki (D(2) dopamine receptor): 0.038 nM

SMILES: COc1cc(N)c(Cl)cc1C(=O)N[C@@H]1C[C@H]2CCC[C@@H](C1)N2Cc1ccc(F)cc1
Ki [5]: 2200 nM
Ki (D(2) dopamine receptor): > 10 nM

Ki [4]: 3000 nM
Ki [5]: 1840 nM
Ki (D(2) dopamine receptor): 0.38 nM
Ki [18]: 5.91 nM
logP [17]: 2.83
SMILES: COc1cccc(C(=O)NC2CCN(Cc3ccc(F)cc3)CC2)c1OC
ID/g (Rattus norvegicus [1]): 0.066%
ID/g (Rattus norvegicus [2]): 0.029%
ID/brain (Rattus norvegicus [3]): 0.38%
ID/g (Rattus norvegicus [3]): 0.25%
ID/g (Rattus norvegicus [6]): 0.01%
ID/g (Rattus norvegicus [7]): 0.043%
ID/brain (Rattus norvegicus [8]): 0.61%
ID/g (Rattus norvegicus [8]): 0.39%
ID/g (Rattus norvegicus [9]): 0.017%
ID/brain (Rattus norvegicus [10]): 0.5%
ID/g (Rattus norvegicus [10]): 0.33%
ID/brain (Rattus norvegicus [11]): 0.19%
ID/g (Rattus norvegicus [11]): 0.12%
ID/brain (Rattus norvegicus [12]): 0.57%
ID/g (Rattus norvegicus [12]): 0.36%
ID/g (Rattus norvegicus [13]): 0.012%
ID/g (Rattus norvegicus [14]): 0.155%
ID/brain (Rattus norvegicus [15]): 0.17%
ID/g (Rattus norvegicus [15]): 0.11%
ID/brain (Rattus norvegicus [16]): 1.28%
ID/g (Rattus norvegicus [16]): 0.81%

Ki [18]: 0.16 nM
SMILES: CCN1CCC[C@H]1CNC(=O)c1c(O)c(I)cc(OC)c1OC [IOXIPRIDE]

Ki (D(2) dopamine receptor): 0.033 nM
SMILES: COc1cc(Br)cc(C(=O)NC2CC3CCCC(C2)N3Cc2ccccc2)c1OC (stereo not drawn)

Ki [4]: 1300 nM
Ki [5]: 283 nM
SMILES: COc1cc(N)c(Cl)cc1C(=O)NC1CCN(Cc2ccc(F)cc2)CC1
